# Test results as given in ChEMBL document CHEMBL1128324, “Synthesis and antitumor activity of 4- and 5-substituted derivatives of isoquinoline-1-carboxaldehyde thiosemicarbazone” (1995).
# Where “and” joins values, the source holds several entries; their conditions need not be identical. Equal values may be shown once.
# Organism: Mus musculus
# Experiment: The compound was tested for antineoplastic activity on the survival time of mice bearing L1210 leukemia. Optimum daily dosage of the compound.
# Assay type: functional
row,Structure (SMILES),Dose [mg/kg]
1,N/C(S)=N/N=C\c1ncc(N)c2ccccc12,40
2,N/C(S)=N/N=C/c1ccc(N)cn1,20

# Organism: Mus musculus
# Experiment: antineoplastic activity on the survival time of mice bearing L1210 leukemia. Daily dosage of the compound.
# Assay type: functional
# How it was run: (§1)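 L1210 leukemia-bearing CD2F1 mice, 5-10 per group, received the drug as an ip suspension once daily for 6 consecutive days, starting 24 h after tumor implantation. %T/C is treated over control survival time ×100. Average weight change is measured from the onset to the termination of treatment.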
row,Structure (SMILES),Dose
1,NCCNc1cnc(/C=N\N=C(\N)S)c2ccccc12,60 mg/kg and 40 mg/kg and 20 mg/kg

# Organism: Mus musculus
# Experiment: The compound was tested for antineoplastic activity on the survival time of mice bearing L1210 leukemia. Average weight change of mice from onset to termination of therapy.
# Assay type: functional
# How it was run: (§2)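 CD2F1 mice bearing L1210 leukemia, 5-10 per group. Drug was given ip as a suspension twice daily (about 12 h apart) for 6 consecutive days, starting 24 h after tumor implantation. Mean survival counts only mice dying before day 60. Survivors beyond 60 days are scored as long-term. Body-weight change is measured from the start to the end of therapy.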
row,Structure (SMILES),Average weight [%]
1,N/C(S)=N/N=C\c1ncc(N)c2ccccc12,-7.8
2,N/C(S)=N/N=C/c1ccc(N)cn1,-7.6

# Organism: Mus musculus
# Experiment: antineoplastic activity on the survival time of mice bearing L1210 leukemia. Average weight change of mice from onset to termination of drug treatment.
# Assay type: functional
# How it was run: as §1
row,Structure (SMILES),Average weight change
1,CNc1cnc(/C=N\N=C(\N)S)c2ccccc12,1% and 3% and 8%
2,N/C(S)=N/N=C\c1ncc(N)c2ccccc12,3.2% and 3.6% and 3%
3,NCCNc1cnc(/C=N\N=C(\N)S)c2ccccc12,-4.6% and -5%
4,N/C(S)=N/N=C\c1ncc(N2CCOCC2)c2c(N)cccc12,2% and 7.3% and 6.8%
5,N/C(S)=N/N=C/c1ccc(N)cn1,-18% and -2.8% and 0%

# Organism: Mus musculus
# Experiment: The compound was tested for antineoplastic activity on the survival time of mice bearing L1210 leukemia.% T/C represents the ratio of the survival time of treated to control mice * 100.
# Assay type: functional
row,Structure (SMILES),T/C [%]
1,N/C(S)=N/N=C\c1ncc(N)c2ccccc12,165
2,N/C(S)=N/N=C/c1ccc(N)cn1,234

# Organism: Mus musculus
# Experiment: antineoplastic activity on the survival time of mice bearing L1210 leukemia.% T/C represents the ratio of the survival time of treated to control mice * 100.
# Assay type: functional
# How it was run: as §1
row,Structure (SMILES),T/C
1,CNc1cnc(/C=N\N=C(\N)S)c2ccccc12,177% and 159% and 179%
2,N/C(S)=N/N=C\c1ncc(N)c2ccccc12,177% and 174% and 162%
3,NCCNc1cnc(/C=N\N=C(\N)S)c2ccccc12,145% and 120% and 116%
4,N/C(S)=N/N=C\c1ncc(N2CCOCC2)c2c(N)cccc12,138% and 141% and 149%
5,N/C(S)=N/N=C/c1ccc(N)cn1,129% and 140% and 138%

# Organism: Mus musculus
# Experiment: Survival time of mice(out of 5) bearing L1210 leukemia. Long term survivors are the number of mice that survived for >60 days relative to the total number of treated mice.
# Assay type: functional
# How it was run: as §2
row,Structure (SMILES),Long-term survivors
1,N/C(S)=N/N=C\c1ncc(N)c2ccccc12,3
2,N/C(S)=N/N=C/c1ccc(N)cn1,1

# Organism: Mus musculus
# Experiment: The compound was tested for antineoplastic activity on the survival time of mice bearing L1210 leukemia. Average survival time includes only those mice that died prior to day 60.
# Assay type: functional
# How it was run: as §2
row,Structure (SMILES),Average survival [days]
1,N/C(S)=N/N=C\c1ncc(N)c2ccccc12,13.5
2,N/C(S)=N/N=C/c1ccc(N)cn1,19.2

# Organism: Bos taurus
# Experiment: Effect on rate of glucuronidation of the hydroxyl group by bovine UDP-glucuronyltransferase
# Assay type: functional
# How it was run: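 UDP formed during glucuronidation was measured by a coupled enzymatic assay, and the rate was calculated from NADH absorbance using an extinction coefficient of 6.22 × 10^6 cm2 mol-1. Test agents were dissolved in DMSO at final concentrations of 0.5 mM (hydroxyl-substituted pyridines) and 0.1 mM (hydroxyl-substituted isoquinolines). Model compounds lacking the thiosemicarbazone group were used because thiosemicarbazones interfere with the absorbance.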
row,Relative rate,Structure (SMILES)
1,1,Cc1nccc2c(O)cccc12
2,0.81,Cc1ccnc(C)c1O
3,0.08,Cc1ncc(C)c2c(O)cccc12
4,0.59,Cc1ccc(O)cn1
5,0.45,Oc1cccc2cnccc12
6,1,Cc1cc(C)c(O)cn1
7,0.65,Cc1ncccc1O
